Laboratory results taken from PMC6127844 (Journal of Enzyme Inhibition and Medicinal Chemistry, 2018).
Where two headings read alike, the source gives them in different places.

Key:
[1] = read-out: DPPH radical scavenging EC50, cited from earlier work
Aβ1–42 [2] = target: T1, Aβ1–42 (Homo sapiens, UniProt P05067); assay: TEM imaging of Aβ1–42 aggregation
In short: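 Aβ1–42 film dissolved by sonication in CH3CN/NaCl/NH4OH and diluted in 50 mM HEPES, pH 6.6. Mixed with test compound, with or without CuCl2, and incubated 24 h at 37 °C with gentle shaking. Sample applied to formvar/carbon Cu grids for 2 min at RT, washed with water and stained with 1% uranyl acetate for 1 min. Imaged at 200 kV, 10000–20000×.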

SH-SY5Y cells = assay: Concentration screening for nontoxic concentration; type: cell-based, human; conditions: 24 h, MTT
In short: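 SH-SY5Y human neuroblastoma cells grown in DMEM with 10% heat-inactivated FCS, penicillin and streptomycin at 37 °C in 5% CO2. Plated at 0.12 × 10^6 cells/ml. Test compound from 25 mM DMSO stock, screened at 5 to 30 μM. MTT (0.5 mg/ml) for 3 h at 37 °C; formazan dissolved in 0.04 M HCl/isopropanol and read at 570 nm. Expressed as % of untreated cells.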

Aβ1–42 [3] = target: T1, Aβ1–42; assay: Inhibition of Cu; type: biochemical; conditions: read-out: Inhibition of Aβ aggregation in the presence of copper(II)
In short: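 Aβ1–42 pretreated with HFIP, held as stock in CH3CN/Na2CO3/NaOH, then diluted to 40 μM in 0.215 M phosphate, pH 8.0. Incubated 24 h at 37 °C with or without test compound (80 μM), with CuCl2 (40 μM) for the Cu(II) condition. ThT (5 μM, glycine–NaOH pH 8.5) fluorescence read at 446/485 nm, corrected for peptide-free blanks. % inhibition taken versus no compound; mean ± SEM of duplicates from two experiments.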

[4] = Antioxidant activity, DPPH radical scavenging; conditions: read-out: DPPH radical scavenging EC50
In short: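 DPPH at 0.002% in methanol mixed with the test compound in methanol at five concentrations. Incubated 30 min at RT, protected from light. Absorbance read at 517 nm against a methanol blank. %AA = 100×(A_DPPH − A_sol)/A_DPPH. Run in duplicate. EC50 taken from a plot of antioxidant activity against compound concentration.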

[5] = physiological pH, CL/CM=10, CM=1 μM; cited from earlier work
Aβ1–42 [6] = target: T1, Aβ1–42; conditions: cited from earlier work

T1 sequence (P05067 672-713): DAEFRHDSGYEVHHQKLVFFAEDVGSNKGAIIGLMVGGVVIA

Compound: Cc1c(C)c2c(c(C)c1O)CCC(C)(C(=O)O)O2 (stereo not drawn) [Trolox]
- EC50 ([1]; same experimental method): 15 µM

Compound: O=C(NCC1CCN(Cc2ccccc2)CC1)c1ccc2[nH]c(-c3ccccc3O)nc2c1 [Compound 1, N-((1-benzylpiperidin-4-yl)methyl)-2-(2-hydroxyphenyl)-1H-benzo[d]imidazole-5-carboxamide]
- Aβ aggregates seen by TEM (Aβ1–42 [2]; absence of copper): quite sparse
- Aβ aggregates seen by TEM (Aβ1–42 [2]; presence of copper): reduction of Aβ aggregates
- Highest nontoxic concentration (SH-SY5Y cells): 2.5 µM

Compound: O=C(NCCN1CCN(Cc2ccccc2)CC1)c1cc2ccccc2o1 [Compound 5, N-(2-(4-benzylpiperazin-1-yl)ethyl)benzofuran-2-carboxamide]
- Highest nontoxic concentration (SH-SY5Y cells): 30 µM

Compound: O=C(NCCN1CCN(Cc2ccccc2)CC1)c1cc2cccc(O)c2o1 [Compound 3, N-(2-(4-benzylpiperazin-1-yl)ethyl)-7-hydroxybenzofuran-2-carboxamide]
- inhibition (Aβ1–42 [3]): 35.5%

Compound: COc1cccc2cc(C(=O)NCC3CCN(Cc4ccccc4)CC3)oc12 [Compound 6, N-((1-benzylpiperidin-4-yl)methyl)-7-methoxy-benzofuran-2-carboxamide]
- Highest nontoxic concentration (SH-SY5Y cells): 20 µM

Compound: Nc1c2c(nc3ccccc13)CCCC2 [Tacrine, tacrine]
- EC50 [1]: > 1000 µM

Compound: O=C(NCC1CCN(Cc2ccccc2)CC1)c1cc2ccccc2o1 [Compound 4, N-((1-benzylpiperidin-4-yl)methyl)benzofuran-2-carboxamide]
- Highest nontoxic concentration (SH-SY5Y cells): 30 µM

Compound: COc1cccc2cc(C(=O)NCCN3CCN(Cc4ccccc4)CC3)oc12 [Compound 7, N-(2-(4-benzylpiperazin-1-yl)ethyl)-7-methoxybenzofuran-2-carboxamide]
- Highest nontoxic concentration (SH-SY5Y cells): 30 µM

Compound: O=C(NCCN1CCN(Cc2ccccc2)CC1)c1ccc2[nH]c(-c3ccccc3O)nc2c1 [Compound 2, N-(2-(4-benzylpiperazin-1-yl)ethyl)-2-(2-hydroxyphenyl)-1H-benzo[d]imidazole-5-carboxamide]
- EC50 [4]: 594 ± 4 µM
- pCu [5]: 11.4
- Highest nontoxic concentration (SH-SY5Y cells): 5 µM
- Aβ aggregates seen by TEM (Aβ1–42 [6]; absence of copper): a reduction of Aβ aggregates was also observed
- Aβ aggregates seen by TEM (Aβ1–42 [6]; presence of copper): reduction of Aβ aggregates
